For 5 compounds, Inhibition, Control and inhibition results are on record in ChEMBL document CHEMBL1127630, “New dual inhibitors of neutral endopeptidase and angiotensin-converting enzyme: rational design, bioavailability, and pharmacological responses in experimental hypertension” (J Med Chem, 1994).

Assay [1] concerns Mus musculus. Put plainly: (§1) In vivo inhibition of lung Angiotensin I converting enzyme in mouse at a dose of 2.6*10e-5 mol/kg after 60 min oral administration. The assay is classed as functional. The procedure, abridged: (§2)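 Prescreen in mice: single oral dose of 2.6 X 10-5 mol/kg of prodrug (thioacetyl and benzyl ester protected, tested as stereoisomer mixtures). Inhibition of binding of a tritiated ACE probe to lung measured 20 and 60 min after dosing. Mean ± SEM of three experiments, three mice each.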

For assay [2], the target named is T1, Angiotensin-converting enzyme (Mus musculus) (UniProt P09470).
T1 sequence (whole entry): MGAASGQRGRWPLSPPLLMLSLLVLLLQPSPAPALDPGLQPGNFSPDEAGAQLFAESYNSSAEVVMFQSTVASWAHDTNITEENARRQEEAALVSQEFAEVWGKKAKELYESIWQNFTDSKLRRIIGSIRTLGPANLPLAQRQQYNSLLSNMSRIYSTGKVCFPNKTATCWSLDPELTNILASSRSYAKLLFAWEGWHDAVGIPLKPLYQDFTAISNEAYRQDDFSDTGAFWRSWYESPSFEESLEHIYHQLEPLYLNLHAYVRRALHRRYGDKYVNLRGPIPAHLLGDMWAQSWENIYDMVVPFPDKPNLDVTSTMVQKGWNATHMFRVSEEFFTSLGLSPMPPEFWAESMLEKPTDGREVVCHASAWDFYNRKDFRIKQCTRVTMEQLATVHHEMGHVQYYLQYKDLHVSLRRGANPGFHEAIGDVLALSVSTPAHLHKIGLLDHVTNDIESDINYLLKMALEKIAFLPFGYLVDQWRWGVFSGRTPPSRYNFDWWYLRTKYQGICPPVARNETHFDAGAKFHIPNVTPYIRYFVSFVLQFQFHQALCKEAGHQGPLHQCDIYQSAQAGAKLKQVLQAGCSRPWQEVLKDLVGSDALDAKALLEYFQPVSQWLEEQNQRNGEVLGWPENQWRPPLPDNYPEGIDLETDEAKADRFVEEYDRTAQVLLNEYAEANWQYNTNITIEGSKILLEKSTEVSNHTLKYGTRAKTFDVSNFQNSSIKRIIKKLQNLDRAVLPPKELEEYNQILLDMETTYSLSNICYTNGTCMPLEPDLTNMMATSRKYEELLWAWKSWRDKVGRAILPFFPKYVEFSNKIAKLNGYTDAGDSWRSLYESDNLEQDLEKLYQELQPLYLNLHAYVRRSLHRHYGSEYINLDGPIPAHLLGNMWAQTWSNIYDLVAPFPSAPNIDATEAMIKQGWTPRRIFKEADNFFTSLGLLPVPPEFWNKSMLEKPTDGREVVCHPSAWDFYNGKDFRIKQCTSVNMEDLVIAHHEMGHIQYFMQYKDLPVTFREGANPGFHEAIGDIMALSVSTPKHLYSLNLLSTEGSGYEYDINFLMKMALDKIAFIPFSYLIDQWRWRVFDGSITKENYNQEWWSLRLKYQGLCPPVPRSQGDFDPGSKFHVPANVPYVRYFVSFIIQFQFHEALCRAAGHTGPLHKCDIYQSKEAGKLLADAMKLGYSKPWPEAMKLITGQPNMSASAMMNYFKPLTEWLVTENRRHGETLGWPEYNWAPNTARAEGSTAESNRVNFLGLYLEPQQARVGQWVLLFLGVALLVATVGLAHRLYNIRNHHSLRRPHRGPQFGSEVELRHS
In words: In vivo inhibition of lung ACE was observed at 240 min after oral administration of the compound. The assay is classed as functional, organism-based. The arrangement: concentration or dose not given beside the values.

In assay [3] the test system is Mus musculus. Put plainly: In vivo inhibition of lung ACE was observed at 60 min after oral administration. The assay is classed as functional. The arrangement: concentration or dose not given beside the values.
Assay [4] deals with Mus musculus. Put plainly: Time course of the in vivo inhibition (percent of control) of lung ACE was observed at 30 min after oral administration of the compound. The arrangement: scale not given: the % may be the effect or the level left. The assay is classed as functional.
Assay [5] has as its target T1, Angiotensin-converting enzyme (Mus musculus). In words: Inhibition of lung Angiotensin Converting Enzyme (ACE) in mouse at a dose of 2.6*10e-5 mol/kg after 20 min oral administration. The procedure, abridged: as §2
Assay [6] has the same target. In words: In vivo inhibition of lung ACE was observed at 120 min after oral administration of the compound. The assay is classed as functional, organism-based. The arrangement: concentration or dose not given beside the values.
Assay [7] concerns the target T2, Neprilysin (Mus musculus) (UniProt Q61391).
T2 sequence (whole entry): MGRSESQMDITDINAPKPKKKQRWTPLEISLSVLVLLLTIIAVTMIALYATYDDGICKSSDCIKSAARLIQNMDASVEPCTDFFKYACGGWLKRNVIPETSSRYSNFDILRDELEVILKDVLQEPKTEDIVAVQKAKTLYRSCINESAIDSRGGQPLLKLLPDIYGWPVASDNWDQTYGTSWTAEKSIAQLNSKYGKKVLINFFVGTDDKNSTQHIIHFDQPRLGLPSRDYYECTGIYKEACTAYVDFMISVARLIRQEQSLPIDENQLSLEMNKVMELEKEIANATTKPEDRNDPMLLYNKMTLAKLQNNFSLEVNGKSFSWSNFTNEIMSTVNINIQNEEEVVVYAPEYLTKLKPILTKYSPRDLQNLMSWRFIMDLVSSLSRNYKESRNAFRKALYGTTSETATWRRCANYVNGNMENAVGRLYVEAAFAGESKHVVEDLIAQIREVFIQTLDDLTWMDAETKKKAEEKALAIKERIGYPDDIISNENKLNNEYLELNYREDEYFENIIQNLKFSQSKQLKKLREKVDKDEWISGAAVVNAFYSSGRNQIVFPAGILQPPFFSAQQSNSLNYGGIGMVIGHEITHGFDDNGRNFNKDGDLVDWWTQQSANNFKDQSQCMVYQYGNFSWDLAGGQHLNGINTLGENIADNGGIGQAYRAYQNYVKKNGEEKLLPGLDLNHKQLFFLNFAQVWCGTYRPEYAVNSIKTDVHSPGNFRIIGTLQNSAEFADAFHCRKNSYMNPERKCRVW
In words: Inhibition of Neutral Endopeptidase activity was measured by using the displacement of [3H]HACBOGly from mouse kidney after 16h oral administration. The arrangement: scale not given: the % may be the effect or the level left. The procedure, abridged:
(§3)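 Mice dosed orally at 2.6 X 10-6 mol/kg in 10% ethanol/10% cremophor/80% water. [3H]HACBOGly (1 uCi) injected iv at intervals after dosing. Kidneys taken 15 min later, homogenized in 50 mM Tris-HCl pH 7.4 at 4 °C and filtered, radioactivity counted. Inhibition expressed as percent displacement versus control. Nonspecific binding defined with coinjected retrothiorphan (10.000 eq).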
A general note: In a radioligand displacement assay an active substance lowers the binding of a labelled ligand.

For assay [8], the target named is T2, Neprilysin (Mus musculus). Put plainly: Inhibition of Neutral Endopeptidase activity was measured by using the displacement of [3H]-HACBOGly from mouse kidney after 1 hr oral administration. The arrangement: scale not given: the % may be the effect or the level left. The procedure, abridged:
as §3

Assay [9] deals with T2, Neprilysin (Mus musculus). Put plainly: Inhibition of Neutral Endopeptidase activity was measured by using the displacement of [3H]HACBOGly from mouse kidney after 2 hr oral administration. The arrangement: scale not given: the % may be the effect or the level left. The procedure, abridged:
as §3

The target in assay [10] is T2, Neprilysin (Mus musculus). Put plainly: Inhibition of Neutral Endopeptidase activity was measured by using the displacement of [3H]HACBOGly from mouse kidney after 8 hr oral administration. The arrangement: scale not given: the % may be the effect or the level left. The procedure, abridged: as §3
For assay [11], the target named is T1, Angiotensin-converting enzyme (Mus musculus). In words: In vivo inhibition of lung ACE was observed at 30 min after oral administration of the compound. The assay is classed as organism-based. The arrangement: concentration or dose not given beside the values.
The target of assay [12] is T2, Neprilysin (Mus musculus). Put plainly: Inhibition of Neutral Endopeptidase activity was measured by using the displacement of [3H]HACBOGly from mouse kidney after 4 hr oral administration. The arrangement: scale not given: the % may be the effect or the level left. The procedure, abridged: as §3
In assay [13] the target is T1, Angiotensin-converting enzyme (Mus musculus). The description is as §1. The assay is classed as organism-based. The procedure, abridged: as §2
Assay [14] has as its target T2, Neprilysin (Mus musculus). In words: Inhibition of Neutral Endopeptidase activity was measured by using the displacement of [3H]HACBOGly from mouse kidney after 1 hour oral administration. The arrangement: scale not given: the % may be the effect or the level left. The procedure, abridged: as §3

What is called Inhibition is the relative decrease from the control value, in per cent. As usually defined, the inhibition is the change of the read-out against control, counted positive when it falls. In [1], `CC(=O)SCC(C(=O)N[C@@H](C)C(=O)OCc1ccccc1)C(C)c1ccccc1` (stereo partly drawn) gave an Inhibition of 44%. In addition, the Control was 2% in assay [2], 46% in assay [3], 41% in [4] and 21% in [6]. The inhibition in assay [5] is 54%.
Take `CC(c1ccccc1)C(CSC(=O)c1ccccc1)C(=O)N[C@@H](C)C(=O)O` (stereo partly drawn): the Control in [7] came out at 12%; in [8] it was 100%; in assay [2] it was 32%; in [9] it was 100%; in assay [3] it was 66%; in assay [10] it was 93%. The values for the Control in assay [6], in [11] and in assay [12] were 44%, 75% and 100%, respectively.
Turning to `CC(=O)SCC(C(=O)NCC(=O)OCc1ccccc1)C(C)c1ccccc1` (stereo not drawn), the figures for the inhibition in assay [5] and in assay [13] were 36% and 43%, respectively.
As to `C[C@H](NC(=O)[C@@H](CSC(=O)C12CC3CC(CC(C3)C1)C2)[C@@H](C)c1ccccc1)C(=O)O`, the Control in assay [7] came to 10%; in assay [2] it was 37%; in assay [9] it was 100%; in assay [3], 54%; in [10] it was 94%; in assay [14], 100%. Further, the results for the Control in assay [6], in assay [11] and in [12] were 42%, 72% and 100%, respectively.
On to `CCC[C@H](NC(=O)C(CSC(=O)c1ccccc1)C(C)c1ccccc1)C(=O)O` (stereo partly drawn), for which the Control amounted to 70% in [8]; 41% in assay [2]; 55% in [9]; 52% in [3]; 49% in assay [6]; 69% in assay [11]. Moreover, in assay [12], the Control turned out to be 46%.
